ChEMBL document CHEMBL5376028, “Discovery of dual-action phenolic 4-arylidene-isoquinolinones with antioxidant and α-glucosidase inhibition activities” (RSC Med Chem, 2024)
pIC50: −log10 of the molar value. The source made the active and inactive calls. The rule behind the calls is not given here.

Key:
Alpha-glucosidase = Alpha-glucosidase (Saccharomyces cerevisiae S288c, UniProt P53341+P38158+P07265); experiment: Inhibition of Saccharomyces cerevisiae alpha-glucosidase using p-nitrophenyl-alpha-D-glucopyranoside as substrate pre-incubated for 10 mins followed by substrate addition and measured after 15 mins by absorbance based analysis; type: protein assay
Brain [1] = experiment: Antioxidant activity in Wistar rat brain homogenate assessed as inhibition of FeSO4-induced lipid peroxidation by measuring TBARS scavenging activity at 100 uM preincubated with compound for 30 mins followed by FeSO4 addition and measured after 1 hrs by absorbance based microplate reader relative to control; type: functional, tissue-based; set-up: scale not given: the % may be the effect or the level left; conditions: time 90.0 min
In short: (§1)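 Whole brains of adult male Wistar rats (200–250 g) were homogenized 1/10 in PBS pH 7.4 and spun at 800 rcf. The supernatant was adjusted to 2.666 mg protein/mL and preincubated with EDTA and compound in DMSO for 30 min at 37 °C. FeSO₄ (final 10 μM) was added for 1 h at 37 °C. TBA/TCA reagent was added, then heating at 80 °C, and A540 was read against a TMP standard curve. Inhibition % was calculated versus the DMSO control; α-tocopherol served as the standard. IC₅₀ came from linear regression, mean ± SEM of three experiments.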

Mus musculus [2] = experiment: Anti-hyperglycemic activity in CDI mouse assessed as decrease in blood glucose level at 50 mg/kg preadministered with compound for 30 mins followed by sucrose administration and measured after 30 mins by oral sucrose tolerance test relative to control; type: functional; set-up: scale not given: the % may be the effect or the level left
In short: (§2)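 Sucrose 3 g kg⁻¹ given orally 30 min later. Caudal vein blood glucose measured by glucometer at 0, 0.5, 1, 1.5, 2 and 3 h; % variation of glycemia calculated relative to the 0 h level.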

Brain [3] = experiment: Antioxidant activity in Wistar rat brain homogenate assessed as inhibition of FeSO4-induced lipid peroxidation preincubated with compound for 30 mins followed by FeSO4 addition and measured after 1 hrs by TBARS assay; type: functional, tissue-based; in short: as §1
[4] = biological target: T1, Alpha-glucosidase (Saccharomyces cerevisiae S288c) (UniProt P53341+P38158+P07265); experiment: Mixed type inhibition of Saccharomyces cerevisiae alpha-glucosidase using p-nitrophenyl-alpha-D-glucopyranoside as substrate at 1 to 2 times of IC50 pre-incubated for 10 mins followed by substrate addition and measured after 15 mins by Lineweaver-Burk plot analysis; type: protein assay; conditions: time 25.0 min
In short: (§3)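 The same α-glucosidase protocol was used, with enzyme and inhibitor preincubated 10 min. Reactions were started with PNPG varied from 1 to 23.1 mM at 37 °C, quenched with […] and read at 405 nm. […] Mode was assigned from Lineweaver–Burk plots.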

[5] = Antioxidant activity assessed as DPPH radical scavenging activity at 100 uM incubated for 30 mins in dark by absorbance based analysis relative to control; type: functional
In short: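 The compound in DMSO was mixed with DPPH in EtOH (final 100 μM). It was incubated 30 min at 37 °C with stirring in the dark, and absorbance was read at 515 nm. Scavenging % = (C − E) × 100/C against the DPPH control.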

[6] = Antioxidant activity assessed as hydroxyl radical scavenging activity by measuring fluorescence intensity at 106 uM by Electron Paramagnetic Resonance based spectrophotometric analysis (reference value: 610 a.u.); type: functional
In short: (§4)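 Hydroxyl radicals generated by Fenton reaction: FeSO₄·7H₂O 20 μM (in acid water, pH 2.5) plus H₂O₂ 200 μM, with DMPO 6000 μM spin trap in PBS pH 7.4. Compound added in acetone at final 106, 60, 10.66 or 3.3 μM. The DMPO–OH quartet was recorded by EPR as the first derivative in a quartz flat cell, at 9.44 GHz, 8 mW microwave power, 0.1 mT modulation width. Intensity was taken as peak height of the second signal.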

[7] = Antioxidant activity assessed as reduction in hydroxyl concentration at 10 uM by Electron Paramagnetic Resonance based spectrophotometric analysis relative to control; type: functional; set-up: scale not given: the % may be the effect or the level left
In short: (§5)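 Hydroxyl radicals came from a Fenton reaction: FeSO₄·7H₂O 20 μM (acid water, pH 2.5) plus H₂O₂ 200 μM, with DMPO 6000 μM spin trap in PBS pH 7.4. The compound in acetone was tested at final 106, 60, 10.66 and 3.3 μM. The DMPO–OH quartet was recorded by EPR (9.44 GHz, 8 mW, 0.1 mT modulation, 120 s sweep), and intensity was taken from the second-peak height.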

Mus musculus [8] = experiment: Anti-hyperglycemic activity in CDI mouse assessed as blood glucose concentration at 50 mg/kg preadministered with compound for 30 mins followed by sucrose administration and measured after 3 hrs by oral sucrose tolerance test relative to control; type: functional; conditions: time 3.5 hrs; in short: as §2
[9] = Antioxidant activity assessed as inhibition of hydroxyl radical at 106 uM by Electron Paramagnetic Resonance based spectrophotometric analysis relative to control; type: functional; in short: as §5
[10] = Antioxidant activity assessed as hydroxyl radical scavenging activity by Electron Paramagnetic Resonance based spectrophotometric analysis; type: functional; conditions: dose 3-106 µM; in short: as §5
Mus musculus [11] = experiment: Anti-hyperglycemic activity in CDI mouse assessed as reduction in blood glucose level preadministered with compound for 30 mins followed by sucrose administration and measured upto 3 hrs by oral sucrose tolerance test; type: functional, organism-based; conditions: dose 50-100 mg/kg, time <= 3.5 hrs; in short: as §2
[12] = Antioxidant activity assessed as hydroxyl radical scavenging activity by measuring fluorescence intensity at 60 uM by Electron Paramagnetic Resonance based spectrophotometric analysis (reference value: 610 a.u.); type: functional; in short: as §4
[13] = Antioxidant activity assessed as hydroxyl radical scavenging activity by measuring fluorescence intensity at 10 uM by Electron Paramagnetic Resonance based spectrophotometric analysis (reference value: 610 a.u.); type: functional; in short: as §4
[14] = Antioxidant activity assessed as hydroxyl radical scavenging activity by measuring fluorescence intensity at 3 uM by Electron Paramagnetic Resonance based spectrophotometric analysis (reference value: 610 a.u.); type: functional; in short: as §4
Mus musculus [15] = experiment: Anti-hyperglycemic activity in CDI mouse assessed as reduction in blood glucose level at 100 mg/kg preadministered with compound for 30 mins followed by sucrose administration and measured upto 3 hrs by oral sucrose tolerance test relative to control; type: functional; set-up: scale not given: the % may be the effect or the level left; conditions: time < 3.5 hrs; in short: as §2
[16] = Toxicity in CDI mouse; conditions: in vivo
COS-7 = experiment: Cytotoxicity against African green monkey COS-7 cells at 50 uM; type: toxicity, cell-based; conditions: chlorocebus aethiops, cos-7, 50 µM
[17] = biological target: T1, Alpha-glucosidase (Saccharomyces cerevisiae S288c); experiment: Mixed type inhibition of Saccharomyces cerevisiae alpha-glucosidase using p-nitrophenyl-alpha-D-glucopyranoside as substrate at 0.5 to 1 times of IC50 pre-incubated for 10 mins followed by substrate addition and measured after 15 mins by Lineweaver-Burk plot analysis; type: protein assay; conditions: time 25.0 min; in short: as §3
Mus musculus [18] = experiment: Anti-hyperglycemic activity in CDI mouse assessed as reduction in glucose AUC at 50 mg/kg measured for 7 hrs by oral glucose tolerance test; type: functional, organism-based
Mus musculus [19] = experiment: Anti-hyperglycemic activity in CDI mouse assessed as reduction in blood glucose level at 50 mg/kg measured for 7 hrs by oral glucose tolerance test; type: functional, organism-based
[20] = biological target: T1, Alpha-glucosidase (Saccharomyces cerevisiae S288c); experiment: Non-competitive inhibition of Saccharomyces cerevisiae alpha-glucosidase using p-nitrophenyl-alpha-D-glucopyranoside as substrate at 1 to 2 times of IC50 pre-incubated for 10 mins followed by substrate addition and measured after 15 mins by Lineweaver-Burk plot analysis; type: protein assay; conditions: time 25.0 min; in short: as §3
[21] = Rattus norvegicus, Wistar, Brain

COc1cc(/C=C2/C(=O)N(c3ccc(C(C)C)cc3)C(C(=O)NC3CCCCC3)c3ccccc32)ccc1O (stereo not given)
IC50 (Alpha-glucosidase): 14.8 µM | Activity (Brain [1]): 95.7% | Activity (Mus musculus [2]; time 60 min, 1 h): 17% | pIC50 (Brain [3]; [21]): 4.76 | inhibition [4]: Active | Activity [5]: 68%

COc1cc(/C=C2/C(=O)N(c3ccc(C(C)C)cc3)C(C(=O)NC3CCCCC3)c3ccccc32)cc(OC)c1O (stereo not given)
IC50 (Alpha-glucosidase): 33.1 µM | Flu intensity [6]: 150 a.u. | Activity (Brain [1]): 97.7% | Activity [7]: 25% | Activity (Mus musculus [8]): 29% | Activity (Mus musculus [2]; time 60.0 min): Active | inhibition [9]: 76% | Activity [10]: Dose-Dependent Effect | Activity (Mus musculus [11]): Dose-Dependent Effect | Flu intensity [12]: 256 a.u. | Flu intensity [13]: 412 a.u. | pIC50 (Brain [3]; [21]): 5.85 | Flu intensity [14]: 464 a.u. | Activity [5]: 35.4% | Activity (Mus musculus [15]): 54%

COc1cc(/C=C2/C(=O)N(c3ccc(C)cc3)C(C(=O)NC3CCCCC3)c3ccccc32)cc(OC)c1O (stereo not given)
IC50 (Alpha-glucosidase): 44.4 µM | Activity (Brain [1]): 96.5% | pIC50 (Brain [3]; [21]): 5.46 | Activity [5]: 37.5%

COc1cc(/C=C2/C(=O)N(c3ccccc3)C(C(=O)NC3CCCCC3)c3ccccc32)cc(OC)c1O (stereo not given)
IC50 (Alpha-glucosidase): 60.1 µM | Activity (Brain [1]): 97.8% | pIC50 (Brain [3]; [21]): 5.32 | Activity [5]: 40.6%

COc1cc(/C=C2/C(=O)N(c3ccc(O)cc3)C(C(=O)NC3CCCCC3)c3ccccc32)ccc1O (stereo not given)
IC50 (Alpha-glucosidase): 92.8 µM | Activity (Brain [1]): 96.4% | pIC50 (Brain [3]; [21]): 4.64 | Activity [5]: 72.2%

COc1ccc2c(c1)/C(=C\c1ccc(O)c(OC)c1)C(=O)N(c1ccc(C(C)C)cc1)C2C(=O)NC(C)(C)C (stereo not given)
IC50 (Alpha-glucosidase): 31.5 µM | Activity (Brain [1]): 95.4% | pIC50 (Brain [3]; [21]): 4.95 | Activity [5]: 69.2%

COc1cc(/C=C2/C(=O)N(Cc3ccccc3)C(C(=O)NC3CCCCC3)c3ccccc32)cc(OC)c1O (stereo not given)
IC50 (Alpha-glucosidase): 61.3 µM | Activity (Brain [1]): 96.8% | pIC50 (Brain [3]; [21]): 5.66 | Activity [5]: 36.2%

COc1cc(/C=C2/C(=O)N(c3ccc(C(C)C)cc3)C(C(=O)NC(C)(C)C)c3ccccc32)cc(OC)c1O (stereo not given)
IC50 (Alpha-glucosidase): > 100 µM | Activity (Brain [1]): 96.8% | pIC50 (Brain [3]; [21]): 5.62 | Activity [5]: 37.6%

O=c1c(O)c(-c2ccc(O)c(O)c2)oc2cc(O)cc(O)c12
Activity (Brain [1]): 95.7% | Activity [5]: 97.9%

COc1cc(/C=C2/C(=O)N(c3ccccc3)C(C(=O)NC3CCCCC3)c3ccccc32)ccc1O (stereo not given)
IC50 (Alpha-glucosidase): 50.5 µM | Activity (Brain [1]): 95.5% | pIC50 (Brain [3]; [21]): 4.72 | Activity [5]: 66.8%

COc1cc(/C=C2/C(=O)N(c3ccc(C(F)(F)F)cc3)C(C(=O)NC3CCCCC3)c3ccccc32)cc(OC)c1O (stereo not given)
IC50 (Alpha-glucosidase): > 100 µM | Activity (Brain [1]): 99.4% | Activity (Mus musculus [2]; time 60.0 min): Active | pIC50 (Brain [3]; [21]): 5.80 | Activity [5]: 89.9%

COc1cc(/C=C2/C(=O)N(c3ccc(C(C)C)cc3)C(C(=O)NC(C)(C)C)c3ccccc32)ccc1O (stereo not given)
IC50 (Alpha-glucosidase): 68 µM | Activity (Brain [1]): 92.4% | Activity [5]: 67.3%

CC(C)c1ccc(N2C(=O)/C(=C/c3ccccc3)c3ccccc3C2C(=O)NC(C)(C)C)cc1 (stereo not given)
IC50 (Alpha-glucosidase): 50.6 µM | Activity (Brain [1]): 6.1% | Activity [5]: 0%

COc1cc(/C=C2/C(=O)N(c3ccc(F)cc3)C(C(=O)NC3CCCCC3)c3ccccc32)ccc1O (stereo not given)
IC50 (Alpha-glucosidase): 52.5 µM | Activity (Brain [1]): 90.5% | Activity [5]: 67.3%

VITAMIN E [listing 1 of 2 here]
Activity (Brain [1]): 79.1% | Activity [5]: 87.4%

COc1cc(/C=C2/C(=O)N(c3ccc(F)cc3)C(C(=O)NC3CCCCC3)c3ccccc32)cc(OC)c1O (stereo not given)
IC50 (Alpha-glucosidase): 57.2 µM | Activity (Brain [1]): 96.8% | pIC50 (Brain [3]; [21]): 5.54 | Activity [5]: 36.1%

COc1cc(/C=C2/C(=O)N(c3ccc(O)cc3)C(C(=O)NC3CCCCC3)c3ccccc32)cc(OC)c1O (stereo not given)
IC50 (Alpha-glucosidase): > 100 µM | Activity (Brain [1]): 98% | pIC50 (Brain [3]; [21]): 5.01 | Activity [5]: 33.1%

COc1cc(/C=C2/C(=O)N(c3ccc(C)cc3)C(C(=O)NC3CCCCC3)c3ccccc32)ccc1O (stereo not given)
IC50 (Alpha-glucosidase): 30.2 µM | Activity (Brain [1]): 70.7% | Activity (Mus musculus [8]): 20% | Activity [16]: Non-Toxic | Activity (COS-7): Non-Toxic | Activity (Mus musculus [2]; time 60.0 min): Active | Activity (Mus musculus [11]): Dose-Dependent Effect | inhibition [17]: Active | Activity (Mus musculus [18]): inactive | Activity (Mus musculus [19]): inactive | Activity [5]: 72.7% | Activity (Mus musculus [15]): 41%

COc1cc(/C=C2/C(=O)N(c3ccc(C(F)(F)F)cc3)C(C(=O)NC3CCCCC3)c3ccccc32)ccc1O (stereo not given)
IC50 (Alpha-glucosidase): 13.7 µM | Activity (Brain [1]): 64.3% | Activity [16]: Non-Toxic | Activity (COS-7): Non-Toxic | Activity (Mus musculus [2]; time 60 min, 1 h): 26% | Activity (Mus musculus [18]): inactive | inhibition [20]: Active | Activity (Mus musculus [19]): inactive | Activity [5]: 65.9%

VITAMIN E [listing 2 of 2 here]
pIC50 (Brain [3]): 5.17

COc1cc(/C=C2/C(=O)N(Cc3ccccc3)C(C(=O)NC3CCCCC3)c3ccccc32)ccc1O (stereo not given)
IC50 (Alpha-glucosidase): 50.1 µM | Activity (Brain [1]): 93.1% | Activity [5]: 77.1%
